Values after ≈ are worked out from the molar mass of the structure shown.
Legend:
Type in all cases: functional
Pseudomonas aeruginosa [1] = test: Antimicrobial activity against Pseudomonas aeruginosa PA14 PA5288 harboring glnK mutant gene by Etest method
How it was run: (§1)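 Etest MIC. Overnight LB cultures at 37°C were diluted in sterile 0.85% NaCl to about 1 × 10^7 CFU/ml. 100 µl was spread on Mueller-Hinton agar, one strip was placed per plate, and plates were incubated at 37°C for 18 h. Equal cell numbers were seeded per plate, and results were verified in triplicate. PA14 wild type was included in each set as a susceptibility control.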

Pseudomonas aeruginosa [2] = test: Antimicrobial activity against Pseudomonas aeruginosa PA14 PA0503 harboring mutation in Putative biotin synthesis protein BioC by Etest method
How it was run: (§2)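 Overnight LB cultures (37°C) diluted in sterile 0.85% NaCl to about 1 × 10^7 CFU/ml. 100 µl spread on Mueller-Hinton agar, one Etest strip per plate, 18 h at 37°C. Ceftazidime, imipenem and meropenem tested. Wild-type PA14 plate included in each set. Each mutant verified in triplicate.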

Pseudomonas aeruginosa [3] = test: Antimicrobial activity against Pseudomonas aeruginosa PA14 PA0667 harboring mutation in putative metallopeptidase by Etest method; how it was run: as §2
Pseudomonas aeruginosa [4] = test: Antimicrobial activity against Pseudomonas aeruginosa PA14 PA5366 harboring pstB mutant gene by Etest method; how it was run: as §1
Pseudomonas aeruginosa [5] = test: Antimicrobial activity against Pseudomonas aeruginosa PA14 PA14_07490/07510 harboring mutation in intergenic region by Etest method; how it was run: as §2
Pseudomonas aeruginosa [6] = test: Antimicrobial activity against Pseudomonas aeruginosa PA14 PA3247 harboring mutation in putative aspartyl aminopeptidase by Etest method; how it was run: as §2
Pseudomonas aeruginosa [7] = test: Antimicrobial activity against wild type Pseudomonas aeruginosa PA14 by Etest method; how it was run: as §1
Pseudomonas aeruginosa [8] = test: Antimicrobial activity against Pseudomonas aeruginosa PA14 PA4069 harboring mutation in putative dTDP-4-rhamnose reductase-related protein by Etest method; how it was run: as §1
Pseudomonas aeruginosa [9] = test: Antimicrobial activity against Pseudomonas aeruginosa PA14 PA4527 harboring pilC mutant gene by Etest method; how it was run: as §1
Pseudomonas aeruginosa [10] = test: Antimicrobial activity against Pseudomonas aeruginosa PA14 PA2023 harboring galU mutant gene by Etest method; how it was run: as §2
Pseudomonas aeruginosa [11] = test: Antimicrobial activity against Pseudomonas aeruginosa PA14 PA14_23420 harboring mutation in putative zinc-binding dehydrogenase by Etest method; how it was run: as §2
Pseudomonas aeruginosa [12] = test: Antimicrobial activity against Pseudomonas aeruginosa PA14 PA5000 harboring wapR mutant gene by Etest method; how it was run: as §1
Pseudomonas aeruginosa [13] = test: Antimicrobial activity against Pseudomonas aeruginosa PA14 PA4088 harboring mutation in putative aminotransferase by Etest method; how it was run: as §1
Pseudomonas aeruginosa [14] = test: Antimicrobial activity against Pseudomonas aeruginosa PA14 PA4005 harboring mutation in conserved hypothetical protein by Etest method; how it was run: as §1
Pseudomonas aeruginosa [15] = test: Antimicrobial activity against Pseudomonas aeruginosa PA14 PA0479 harboring mutation in putative transcriptional regulator, LysR family by Etest method; how it was run: as §2
Pseudomonas aeruginosa [16] = test: Antimicrobial activity against Pseudomonas aeruginosa PA14 PA3978 harboring mutation in hypothetical protein by Etest method; how it was run: as §1
Pseudomonas aeruginosa [17] = test: Antimicrobial activity against Pseudomonas aeruginosa PA14 PA5174 harboring mutation in putative beta-ketoacyl synthase by Etest method; how it was run: as §1
Pseudomonas aeruginosa [18] = test: Antimicrobial activity against Pseudomonas aeruginosa PA14 PA5005 harboring mutation in putative carbamoyltransferase by Etest method; how it was run: as §1
Pseudomonas aeruginosa [19] = test: Antimicrobial activity against Pseudomonas aeruginosa PA14 PA2621 harboring clpS mutant gene by Etest method; how it was run: as §2
Pseudomonas aeruginosa [20] = test: Antimicrobial activity against Pseudomonas aeruginosa PA14 PA4946 harboring mutL mutant gene by Etest method; how it was run: as §1
Pseudomonas aeruginosa [21] = test: Antimicrobial activity against Pseudomonas aeruginosa PA14 PA3818 harboring suhB mutant gene by Etest method; how it was run: as §1
Pseudomonas aeruginosa [22] = test: Antimicrobial activity against Pseudomonas aeruginosa PA14 PA4007 harboring proA mutant gene by Etest method; how it was run: as §1
Pseudomonas aeruginosa [23] = test: Antimicrobial activity against Pseudomonas aeruginosa PA14 PA3800 harboring mutation in conserved hypothetical protein by Etest method; how it was run: as §1
Pseudomonas aeruginosa [24] = test: Antimicrobial activity against Pseudomonas aeruginosa PA14 PA1553 harboring mutation in putative cytochrome c oxidase, cbb3 type, subunit II by Etest method; how it was run: as §2
Pseudomonas aeruginosa [25] = test: Antimicrobial activity against Pseudomonas aeruginosa PA14 PA2128 harboring cupA1 mutant gene by Etest method; how it was run: as §2
Pseudomonas aeruginosa [26] = test: Antimicrobial activity against Pseudomonas aeruginosa PA14 PA0766 harboring mucD mutant gene by Etest method; how it was run: as §2
Pseudomonas aeruginosa [27] = test: Antimicrobial activity against Pseudomonas aeruginosa PA14 PA3721 harboring nalC mutant gene by Etest method; how it was run: as §1
Pseudomonas aeruginosa [28] = test: Antimicrobial activity against Pseudomonas aeruginosa PA14 PA0908 harboring mutation in hypothetical protein by Etest method; how it was run: as §2
Pseudomonas aeruginosa [29] = test: Antimicrobial activity against Pseudomonas aeruginosa PA14 PA4459 harboring mutation in Conserved hypothetical protein by Etest method; how it was run: as §1
Pseudomonas aeruginosa [30] = test: Antimicrobial activity against Pseudomonas aeruginosa PA14 PA0427 harboring oprM mutant gene by Etest method; how it was run: as §2
Pseudomonas aeruginosa [31] = test: Antimicrobial activity against Pseudomonas aeruginosa PA14 PA2487 harboring mutation in hypothetical protein by Etest method; how it was run: as §2
Pseudomonas aeruginosa [32] = test: Antimicrobial activity against Pseudomonas aeruginosa PA14 PA0764 harboring mucB mutant gene by Etest method; how it was run: as §2
Pseudomonas aeruginosa [33] = test: Antimicrobial activity against Pseudomonas aeruginosa PA14 PA0420 harboring bioA mutant gene by Etest method; how it was run: as §2
Pseudomonas aeruginosa [34] = test: Antimicrobial activity against Pseudomonas aeruginosa PA14 PA0807 harboring ampDh3 mutant gene by Etest method; how it was run: as §2
Pseudomonas aeruginosa [35] = test: Antimicrobial activity against Pseudomonas aeruginosa PA14 PA4753 harboring mutation in putative RNA-binding protein by Etest method; how it was run: as §1
Pseudomonas aeruginosa [36] = test: Antimicrobial activity against Pseudomonas aeruginosa PA14 PA14_15600 harboring mutation in conserved hypothetical protein by Etest method; how it was run: as §2
Pseudomonas aeruginosa [37] = test: Antimicrobial activity against Pseudomonas aeruginosa PA14 PA5130 harboring mutation in putative rhodanese-like domain protein by Etest method; how it was run: as §1
Pseudomonas aeruginosa [38] = test: Antimicrobial activity against Pseudomonas aeruginosa PA14 PA4269 harboring rpoC mutant gene by Etest method; how it was run: as §1
Pseudomonas aeruginosa [39] = test: Antimicrobial activity against Pseudomonas aeruginosa PA14 PA3145 harboring wbpL mutant gene by Etest method; how it was run: as §2
Pseudomonas aeruginosa [40] = test: Antimicrobial activity against Pseudomonas aeruginosa PA14 PA2963 harboring mutation in putative aminodeoxychorismate lyase by Etest method; how it was run: as §2
Pseudomonas aeruginosa [41] = test: Antimicrobial activity against Pseudomonas aeruginosa PA14 PA5003 harboring mutation in conserved hypothetical protein by Etest method; how it was run: as §1
Pseudomonas aeruginosa [42] = test: Antimicrobial activity against Pseudomonas aeruginosa PA14 PA2970 harboring rpmF mutant gene by Etest method; how it was run: as §2
Pseudomonas aeruginosa [43] = test: Antimicrobial activity against Pseudomonas aeruginosa PA14 PA5192 harboring pckA mutant gene by Etest method; how it was run: as §1
Pseudomonas aeruginosa [44] = test: Antimicrobial activity against Pseudomonas aeruginosa PA14 PA5002 harboring mutation in hypothetical protein by Etest method; how it was run: as §1
Pseudomonas aeruginosa [45] = test: Antimicrobial activity against Pseudomonas aeruginosa PA14 PA0401 harboring mutation in Noncatalytic dihydroorotase-like protein by Etest method; how it was run: as §2
Pseudomonas aeruginosa [46] = test: Antimicrobial activity against Pseudomonas aeruginosa PA14 PA4402 harboring argJ mutant gene by Etest method; how it was run: as §1
Pseudomonas aeruginosa [47] = test: Antimicrobial activity against Pseudomonas aeruginosa PA14 PA1483 harboring cycH mutant gene by Etest method; how it was run: as §2
Pseudomonas aeruginosa [48] = test: Antimicrobial activity against Pseudomonas aeruginosa PA14 PA1011 harboring mutation in putative lipoprotein by Etest method; how it was run: as §2

## C[C@@H](O)[C@H]1C(=O)N2C(C(=O)O)=C(SCCNC=N)C[C@H]12 [IMIPENEM ANHYDROUS]
Pseudomonas aeruginosa [1]
  MIC: 0.25 µg/mL (≈ 0.835 µM)
Pseudomonas aeruginosa [2]
  MIC: 0.19 µg/mL (≈ 0.635 µM)
Pseudomonas aeruginosa [3]
  MIC: 0.5 µg/mL (≈ 1.67 µM)
Pseudomonas aeruginosa [4]
  MIC: 0.25 µg/mL (≈ 0.835 µM)
Pseudomonas aeruginosa [5]
  MIC: 0.5 µg/mL (≈ 1.67 µM)
Pseudomonas aeruginosa [6]
  MIC: 0.38 µg/mL (≈ 1.27 µM)
Pseudomonas aeruginosa [7]
  MIC: 0.5 µg/mL (≈ 1.67 µM)
Pseudomonas aeruginosa [8]
  MIC: 0.25 µg/mL (≈ 0.835 µM)
Pseudomonas aeruginosa [9]
  MIC: 0.38 µg/mL (≈ 1.27 µM)
Pseudomonas aeruginosa [10]
  MIC: 0.094 µg/mL (≈ 0.314 µM)
Pseudomonas aeruginosa [11]
  MIC: 0.38 µg/mL (≈ 1.27 µM)
Pseudomonas aeruginosa [12]
  MIC: 0.5 µg/mL (≈ 1.67 µM)
Pseudomonas aeruginosa [13]
  MIC: 0.38 µg/mL (≈ 1.27 µM)
Pseudomonas aeruginosa [14]
  MIC: 0.064 µg/mL (≈ 0.214 µM)
Pseudomonas aeruginosa [15]
  MIC: 1 µg/mL (≈ 3.34 µM)
Pseudomonas aeruginosa [16]
  MIC: 0.094 µg/mL (≈ 0.314 µM)
Pseudomonas aeruginosa [17]
  MIC: 0.125 µg/mL (≈ 0.418 µM)
Pseudomonas aeruginosa [18]
  MIC: 0.25 µg/mL (≈ 0.835 µM)
Pseudomonas aeruginosa [19]
  MIC: 0.38 µg/mL (≈ 1.27 µM)
Pseudomonas aeruginosa [20]
  MIC: 0.38 µg/mL (≈ 1.27 µM)
Pseudomonas aeruginosa [21]
  MIC: 0.38 µg/mL (≈ 1.27 µM)
Pseudomonas aeruginosa [22]
  MIC: 0.19 µg/mL (≈ 0.635 µM)
Pseudomonas aeruginosa [23]
  MIC: 0.38 µg/mL (≈ 1.27 µM)
Pseudomonas aeruginosa [24]
  MIC: 1 µg/mL (≈ 3.34 µM)
Pseudomonas aeruginosa [25]
  MIC: 0.38 µg/mL (≈ 1.27 µM)
Pseudomonas aeruginosa [26]
  MIC: 0.25 µg/mL (≈ 0.835 µM)
Pseudomonas aeruginosa [27]
  MIC: 0.5 µg/mL (≈ 1.67 µM)
Pseudomonas aeruginosa [28]
  MIC: 1.5 µg/mL (≈ 5.01 µM)
Pseudomonas aeruginosa [29]
  MIC: 0.25 µg/mL (≈ 0.835 µM)
Pseudomonas aeruginosa [30]
  MIC: 0.38 µg/mL (≈ 1.27 µM)
Pseudomonas aeruginosa [31]
  MIC: 0.5 µg/mL (≈ 1.67 µM)
Pseudomonas aeruginosa [32]
  MIC: 0.25 µg/mL (≈ 0.835 µM)
Pseudomonas aeruginosa [33]
  MIC: 0.125 µg/mL (≈ 0.418 µM)
Pseudomonas aeruginosa [34]
  MIC: 1 µg/mL (≈ 3.34 µM)
Pseudomonas aeruginosa [35]
  MIC: 0.5 µg/mL (≈ 1.67 µM)
Pseudomonas aeruginosa [36]
  MIC: 0.5 µg/mL (≈ 1.67 µM)
Pseudomonas aeruginosa [37]
  MIC: 0.19 µg/mL (≈ 0.635 µM)
Pseudomonas aeruginosa [38]
  MIC: 0.5 µg/mL (≈ 1.67 µM)
Pseudomonas aeruginosa [39]
  MIC: 0.38 µg/mL (≈ 1.27 µM)
Pseudomonas aeruginosa [40]
  MIC: 0.25 µg/mL (≈ 0.835 µM)
Pseudomonas aeruginosa [41]
  MIC: 0.5 µg/mL (≈ 1.67 µM)
Pseudomonas aeruginosa [42]
  MIC: 0.5 µg/mL (≈ 1.67 µM)
Pseudomonas aeruginosa [43]
  MIC: 0.38 µg/mL (≈ 1.27 µM)
Pseudomonas aeruginosa [44]
  MIC: 0.38 µg/mL (≈ 1.27 µM)
Pseudomonas aeruginosa [45]
  MIC: 0.38 µg/mL (≈ 1.27 µM)
Pseudomonas aeruginosa [46]
  MIC: 0.38 µg/mL (≈ 1.27 µM)
Pseudomonas aeruginosa [47]
  MIC: 0.5 µg/mL (≈ 1.67 µM)
Pseudomonas aeruginosa [48]
  MIC: 0.5 µg/mL (≈ 1.67 µM)

— ChEMBL document CHEMBL1687778, “Genetic determinants involved in the susceptibility of Pseudomonas aeruginosa to beta-lactam antibiotics” (2010)
